ChEMBL document CHEMBL4325910, “Design and synthesis of rosiglitazone-ferulic acid-nitric oxide donor trihybrids for improving glucose tolerance” (Eur J Med Chem, 2019)
The source made the active and inactive calls. The rule behind the calls is not given here.

Legend:
Platelet [1] = assay: Antiplatelet activity in platelet rich plasma (unknown origin) assessed as inhibition of arachidonic acid-induced platelet aggregation at 16 mM relative to control; format: functional
Platelet [2] = assay: Antiplatelet activity in platelet rich plasma (unknown origin) assessed as inhibition of ADP-induced platelet aggregation at 4 mM relative to control; format: functional
Platelet [3] = assay: Antiplatelet activity in platelet rich plasma (unknown origin) assessed as inhibition of arachidonic acid-induced platelet aggregation at 4 mM relative to control; format: functional
Mus musculus [4] = assay: Antidiabetic activity in spontaneous db/db BKS.Cg-Dock7m +/+ Leprdb/J mouse assessed as decrease in fasting blood glucose level at 10 mg/kg, po administered as daily dose via gavage for 18 days measured on day 9 post last dose by glucometric analysis; format: functional, organism-based
Procedure, shortened: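 Male db/db mice (BKS.Cg-Dock7m +/+ Leprdb/J), 6 weeks old on purchase, randomized, n=8 per group. Dosed by gavage in 0.5% CMC-Na daily for 18 consecutive days. Vehicle-dosed db/db and C57BL/6 mice served as model and control. Fasting glucose was read by glucometer every three days. On day 12, after an overnight fast, 2 g/kg glucose was given orally. Blood glucose was read at 0–120 min and AUC calculated. Mean ± SEM.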

[5] = Toxicity in ICR mouse assessed mouse mortality at 500 mg/kg, po administered as single dose via gavage treated on day 1 and measured daily up to 14 days; format: organism-based; details: in vivo, 336 h
Procedure, shortened: (§1)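 Mice of both sexes, 7 weeks old, were randomized and given one oral gavage dose on day 1. Dose levels were 500, 1000, 2000, 3000, 4000 or 5000 mg/kg, or 2000, 4000 and 5000 mg/kg, with n = 10 per group. Behaviour, health and mortality were checked daily for 14 days, and total deaths were counted on day 14. LD50 was calculated with 95% confidence limits.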

Platelet [6] = assay: Antiplatelet activity in platelet rich plasma (unknown origin) assessed as inhibition of ADP-induced platelet aggregation at 2 mM relative to control; format: functional
Platelet [7] = assay: Antiplatelet activity in platelet rich plasma (unknown origin) assessed as inhibition of arachidonic acid-induced platelet aggregation at 8 mM relative to control; format: functional
Platelet [8] = assay: Antiplatelet activity in platelet rich plasma (unknown origin) assessed as inhibition of arachidonic acid-induced platelet aggregation at 2 mM relative to control; format: functional
3T3-L1 [9] = assay: Inhibition of ROS production in TNF-alpha-induced insulin resistant mouse 3T3L1 cells at 10 uM after 48 hrs in presence of nitric oxide scavenger C-PTIO by DCFH-DA dye-based fluorescence assay; format: functional, cell-based
[10] = Toxicity in ICR mouse assessed mouse mortality at 2000 mg/kg, po administered as single dose via gavage treated on day 1 and measured daily up to 14 days; format: organism-based; details: in vivo, 336 h; procedure, shortened: as §1
Platelet [11] = assay: Antiplatelet activity in platelet rich plasma (unknown origin) assessed as inhibition of arachidonic acid-induced platelet aggregation at 0.2 mM relative to control; format: functional
[12] = Toxicity in spontaneous db/db BKS.Cg-Dock7m +/+ Leprdb/J mouse assessed as reduction in serum hematocrit value at 13.5 to 27 umol/kg, po administered as daily dose via gavage treated for 18 days; format: organism-based; details: in vivo, 432 h
[13] = Metabolic stability in simulated gastric fluid at pH 1.5 measured after 24 hrs by HPLC analysis; format: ADME; details: read-out: Stability
Procedure, shortened: (§2)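 Gastric fluid was 1% pepsin in water, pH 1.5. Intestinal fluid was 1% trypsin with 0.68% KH2PO4, pH 6.8. Compound (100 mM DMSO stock) was diluted 1:1000 into each, in triplicate. Incubation was at 37 °C for 0, 2, 4, 6, 16 or 24 h. Acetonitrile (3 volumes) stopped it, then HPLC at 254 nm.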

Platelet [14] = assay: Antiplatelet activity in platelet rich plasma (unknown origin) assessed as inhibition of arachidonic acid-induced platelet aggregation at 0.8 mM relative to control; format: functional
[15] = Metabolic stability in simulated intestinal fluid at pH 6.8 measured after 24 hrs by HPLC analysis; format: ADME; details: read-out: Stability; procedure, shortened: as §2
Mus musculus [16] = assay: Effect on lipid metabolism in spontaneous db/db BKS.Cg-Dock7m +/+ Leprdb/J mouse assessed as decrease in serum triglyceride level at 27 umol/kg, po administered as daily dose via gavage for 18 days; format: functional, organism-based
Procedure, shortened: (§3)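 db/db mice were gavaged daily for 18 days in 0.5% CMC-Na (n=8 per group), with a vehicle model group. On day 19, blood was collected and serum prepared by centrifugation. Serum triglyceride and HDL were then measured.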

[17] = Toxicity in spontaneous db/db BKS.Cg-Dock7m +/+ Leprdb/J mouse assessed as body weight gain at 13.5 umol/kg, po administered as daily dose via gavage treated for 18 days measured post last dose (reference value: 5.6 +/- 2.1 g); format: organism-based; details: in vivo, 432 h
[18] = Metabolic stability in simulated intestinal fluid at pH 6.8 measured after 4 hrs by HPLC analysis; format: ADME; details: read-out: Stability; procedure, shortened: as §2
Platelet [19] = assay: Antiplatelet activity in platelet rich plasma (unknown origin) assessed as inhibition of ADP-induced platelet aggregation at 1.6 mM relative to control; format: functional
3T3-L1 [20] = assay: Induction of GSH level in TNF-alpha-induced insulin resistant mouse 3T3L1 cells at 3 to 10 uM after 48 hrs; format: functional, cell-based
Procedure, shortened: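 3T3-L1 preadipocytes were differentiated, and mature adipocytes made insulin resistant with TNF-α (4 ng/mL) daily for 4 days. Cells were then treated in triplicate for 48 h, with or without 20 μM C-PTIO. Lysate GSH, SOD and MDA were measured with kits. Three experiments, mean ± SD.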

[21] = Metabolic stability in human liver microsomes after 1 hrs in presence of NADPH by HPLC analysis; format: ADME, Microsome; details: read-out: Stability
Procedure, shortened: (§4)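 Compound (100 mM DMSO stock) was added in triplicate to 0.1 M phosphate buffer pH 7.4 with 3.3 mM MgCl2 and human liver microsomes, then preincubated 5 min at 37 °C. NADPH (1.3 mM stock) was added and incubation continued 0, 0.5, 1, 2 or 6 h. Acetonitrile quench, then HPLC at 254 nm.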

[22] = Metabolic stability in human liver microsomes after 6 hrs in presence of NADPH by HPLC analysis; format: ADME, Microsome; details: read-out: Stability; procedure, shortened: as §4
Mus musculus [23] = assay: Cardioprotective activity in db/db BKS.Cg-Dock7m +/+ Leprdb/J mouse assessed as decrease in serum TNF-alpha level at 27 umol/kg, po administered as daily dose via gavage treated for 18 days by ELISA; format: functional, organism-based
Procedure, shortened: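 db/db mice were gavaged daily for 18 days in 0.5% CMC-Na, with vehicle-treated model and C57BL/6 control groups. Tail vein blood was collected and serum TNF-α and cTnI measured by commercial ELISA kits. Six individual experiments, mean ± SD, one-way ANOVA.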

Mus musculus [24] = assay: Effect on lipid metabolism in spontaneous db/db BKS.Cg-Dock7m +/+ Leprdb/J mouse assessed as increase in serum HDL level at 27 umol/kg, po administered as daily dose via gavage for 18 days; format: functional, organism-based; procedure, shortened: as §3
Platelet [25] = assay: Antiplatelet activity in platelet rich plasma (unknown origin) assessed as inhibition of arachidonic acid-induced platelet aggregation at 0.05 mM relative to control; format: functional
[26] = Metabolic stability in simulated gastric fluid at pH 1.5 measured after 6 hrs by HPLC analysis; format: ADME; details: read-out: Stability; procedure, shortened: as §2
[27] = Metabolic stability in human liver microsomes measured immediately after compound addition in presence of NADPH by HPLC analysis; format: ADME, Microsome; details: read-out: Stability; procedure, shortened: as §4

Structure (SMILES): CN(CCOc1ccc(CC2SC(=O)NC2=O)cc1)c1ccccn1 (configuration not stated) [ROSIGLITAZONE]
- inhibition at 16000 µM (Platelet [1]): 67.2%
- inhibition at 4000 µM (Platelet [2]): 43.1%
- inhibition at 4000 µM (Platelet [3]): 42.2%
- Activity (Mus musculus [4]): Active
- Activity [5]: Non-Toxic
- inhibition at 2000 µM (Platelet [6]): 25.3%
- inhibition at 8000 µM (Platelet [7]): 54.4%
- inhibition at 2000 µM (Platelet [8]): 28%
- inhibition (3T3-L1 [9]): inactive

Structure (SMILES): CCN(CC)/[N+]([O-])=N/OCOC(=O)/C=C/c1ccc(OC(=O)OCN2C(=O)SC(Cc3ccc(OCCN(C)c4ccccn4)cc3)C2=O)c(OC)c1 (configuration not stated)
- Activity [10]: Non-Toxic
- inhibition at 200 µM (Platelet [11]): 30.2%
- Activity [12]: Non-Toxic
- remaining at 24 h [13]: 82.6%
- inhibition at 800 µM (Platelet [14]): 51.6%
- remaining at 24 h [15]: 75.5%
- Activity (Mus musculus [16]): Active
- Activity [17]: 4 g
- remaining at 4 h [18]: 96.9%
- inhibition at 1600 µM (Platelet [19]): 47%
- Activity (3T3-L1 [20]): Active
- remaining at 1 h [21]: 89.9%
- remaining at 6 h [22]: 82%
- Activity (Mus musculus [23]): Active
- Activity (Mus musculus [24]): Active
- inhibition at 50 µM (Platelet [25]): 9.2%
- remaining at 6 h [26]: 93.6%
- remaining at 0 h [27]: 100%
